In series [1] the test system is HeLa. The series can be described thus: Photocytotoxicity against human HeLa cells assessed as cell survival preincubated for 24 hrs followed by irradiation at 16 J/cm2 measured at 24 hrs by WST-8 assay. It is filed as functional, cell-based. The note with it: light or radiation study. A digest of the protocol:
(§1)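 Cells (5 × 10^3/well) in DMEM with 10% FCS, 24 h at 37°C, 5% CO2; photosensitizer 1–50000 nM (1% DMSO final) for 24 h, washed, fresh medium. Irradiated with 100-W halogen lamp through λ>500 nm or λ>600 nm cutoff filter to 16 J·cm−2; WST-8 absorbance at 450 nm 24 h later, survival normalized to no-drug wells.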

Series [2] can be described thus: Induction of reactive oxygen generation assessed as quantum yield of hydroxyl radical generation in O2 saturated PBS containing 1% DMSO under photoirradiation by spectrometry relative to control hematoporphyrin. Type of series: physicochemical. The note with it: buffer. The method, boiled down: (§2)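 Photosensitizer (1.00 µM) with HPF (2.00 µM) in PBS containing 1% DMSO, oxygenated 1 min, irradiated with 100-W halogen lamp through λ>500 nm cutoff filter at 37°C; hematoporphyrin as reference.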

Series [3] can be described thus: Induction of reactive oxygen generation assessed as quantum yield of singlet oxygen generation in O2 saturated D2O containing 0.1% DMSO by spectrometry. It is filed as physicochemical. The method, boiled down:
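Photosensitizer in D2O with 0.1% DMSO, absorbance set to 0.4 at its excitation wavelength, oxygen-purged 1 min; singlet-oxygen luminescence recorded with NIR photomultiplier cooled to 193 K; TPPS as reference.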

Series [4] can be described thus: Induction of reactive oxygen generation assessed as quantum yield of hydrogen peroxide generation in O2 saturated PBS containing 1% DMSO under photoirradiation by spectrometry relative to control hematoporphyrin. Conditions: buffer. It is filed as physicochemical. The method, boiled down:
as §2

Series [5] relates to HeLa. The series can be described thus: Dark cytotoxicity against human HeLa cells at 0.5 uM assessed as cell survival preincubated for 24 hrs measured by WST-8 assay in absence of photoirradiation. Type of series: cell-based. The method, boiled down: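 HeLa cells were seeded at 5 × 10^3 per well in DMEM with 10% FCS and grown for 24 h at 37°C. They were then exposed for 24 h to 0.5 µM photosensitizer (1% DMSO final), washed, and not irradiated. Viability was read 24 h later by WST-8 absorbance at 450 nm and expressed as percent of untreated wells.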
For orientation: Tetrazolium assays rely on reduction of a dye to a coloured formazan, in cell work by metabolically active cells.

The subject of series [6] is HeLa. The series can be described thus: Drug uptake in human HeLa cells at 0.1 uM after 24 hrs by spectrophotometrical analysis. It is filed as ADME, cell-based. The method, boiled down: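 HeLa cells (2.5 × 10^6/well) in DMEM with 10% FCS, preincubated 24 h at 37°C; photosensitizer added to 0.1 µM final (1% DMSO) for 24 h, two wells each. Cells washed twice with PBS, lysed in DMSO, Soret-band absorbance read against DMSO calibration; mean of three replicate experiments.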

Series [7] is described as follows: Ratio of drug level in tumor to skin in iv dosed BDXI rat implanted with rat LSBD1 cells after 24 hrs. Type of series: ADME, organism-based. Conditions: in vivo.
In a further series the test system is 4T1. In words: Photocytotoxicity against mouse 4T1 cells assessed as cell survival preincubated for 24 hrs followed by irradiation at 16 J/cm2 measured at 24 hrs by WST-8 assay. Conditions: 4T1, light or radiation study. Type of series: functional, cell-based. The method, boiled down:
as §1

Series [8] in a line: Photocytotoxicity against human U87 cells assessed as cell survival preincubated for 24 hrs followed by irradiation at 16 J/cm2 measured at 24 hrs by WST-8 assay. The note with it: U-87 MG, light or radiation study. Type of series: functional, cell-based, U-87MG ATCC. The method, boiled down:
as §1

For another series, the system named is T98G. In words: Photocytotoxicity against human T98G cells assessed as cell survival preincubated for 24 hrs followed by irradiation at 16 J/cm2 measured at 24 hrs by WST-8 assay. Type of series: functional, cell-based. Conditions: light or radiation study. The method, boiled down: as §1
A short description of series [9]: Photocytotoxicity against rat RGK1 cells assessed as cell survival preincubated for 24 hrs followed by irradiation at 16 J/cm2 measured at 24 hrs by WST-8 assay. It is filed as functional, cell-based. Conditions: RGK1, light or radiation study. The method, boiled down:
as §1

A further series has as its system U-251. The series can be described thus: Photocytotoxicity against human U251 cells assessed as cell survival preincubated for 24 hrs followed by irradiation at 16 J/cm2 measured at 24 hrs by WST-8 assay. It is filed as functional, cell-based. Conditions: U-251, light or radiation study. A digest of the protocol:
as §1

The nature of series [10]: Photocytotoxicity against mouse B16-F1 cells assessed as cell survival preincubated for 24 hrs followed by irradiation at 16 J/cm2 measured at 24 hrs by WST-8 assay. Type of series: functional, cell-based. The note with it: B16-F1, light or radiation study. A digest of the protocol:
as §1

`OC[C@H]1O[C@@H](Oc2ccc(/C3=C4\C=CC(=N4)C(c4ccc(O[C@@H]5O[C@H](CO)[C@@H](O)[C@H](O)[C@H]5O)cc4)C4=N/C(=C(/c5ccc(O[C@@H]6O[C@H](CO)[C@@H](O)[C@H](O)[C@H]6O)cc5)c5ccc([nH]5)/C(c5ccc(O[C@@H]6O[C@H](CO)[C@@H](O)[C@H](O)[C@H]6O)cc5)=C5/C=CC3=N5)C=C4)cc2)[C@H](O)[C@@H](O)[C@@H]1O` (stereo partly drawn): the EC50 (in general, the midpoint of the concentration-response curve) with HeLa [1] was 5000 nM.

For `CN1CC2C3=N/C(=C(/c4c(F)c(F)c(S[C@@H]5O[C@H](CO)[C@@H](O)[C@H](O)[C@H]5O)c(F)c4F)C4=N/C(=C(/c5c(F)c(F)c(S[C@@H]6O[C@H](CO)[C@@H](O)[C@H](O)[C@H]6O)c(F)c5F)c5ccc([nH]5)/C(c5c(F)c(F)c(S[C@@H]6O[C@H](CO)[C@@H](O)[C@H](O)[C@H]6O)c(F)c5F)=C5/C=CC(=N5)C3c3c(F)c(F)c(S[C@@H]5O[C@H](CO)[C@@H](O)[C@H](O)[C@H]5O)c(F)c3F)C=C4)C2C1` (stereo partly drawn), the figures for the Ratio in series [2] and in series [4] were 1.1 and 1.7, respectively. Besides, the Activity in series [3] was 0.17; in the series on HeLa [5], “Non-toxic”. The EC50 in the series on HeLa [1] was found to be 50 nM. The Drug uptake result with HeLa [6] is “Active”.

Take `Oc1cccc(-c2c3nc(c(-c4cccc(O)c4)c4ccc([nH]4)c(-c4cccc(O)c4)c4nc(c(-c5cccc(O)c5)c5ccc2[nH]5)CC4)C=C3)c1` [TEMOPORFIN]: the Ratio in [7] is given as 3.

As for `OC[C@H]1O[C@@H](Sc2c(F)c(F)c(/C3=C4\C=CC(=N4)C(c4c(F)c(F)c(F)c(F)c4F)C4=N/C(=C(/c5c(F)c(F)c(S[C@@H]6O[C@H](CO)[C@@H](O)[C@H](O)[C@H]6O)c(F)c5F)c5ccc([nH]5)/C(c5c(F)c(F)c(F)c(F)c5F)=C5/C=CC3=N5)C=C4)c(F)c2F)[C@H](O)[C@@H](O)[C@@H]1O` (stereo partly drawn), the EC50 (in the series on 4T1; in [8]; with T98G; in the series with HeLa [1]; in series [9]; with U-251) was 10 nM in each case. For the same compound, the EC50 in [10] came out at 1 nM. In addition, the Ratio is reported as 7.7 in series [2] and 0.8 in series [4]. The Activity in series [3] is 0.16; in the series with HeLa [5], “Non-toxic”. For the same compound, in the series on HeLa [6], the Drug uptake result is listed as “Active”.

For the compound `O=S(=O)(O)c1ccc(-c2c3nc(c(-c4ccc(S(=O)(=O)O)cc4)c4ccc([nH]4)c(-c4ccc(S(=O)(=O)O)cc4)c4nc(c(-c5ccc(S(=O)(=O)O)cc5)c5ccc2[nH]5)C=C4)C=C3)cc1`, the Activity in series [3] was 0.72.

Regarding `CC1=C(CCC(=O)O)c2cc3[nH]c(cc4nc(cc5[nH]c(cc1n2)c(C)c5C(C)O)C(C)=C4C(C)O)c(C)c3CCC(=O)O` (stereo not drawn) [HEMATOPORPHYRIN], the Ratio in series [2] and in series [4] was 1 in each case.

(Values after ChEMBL document CHEMBL3734686, “Synthesis, Photophysical Properties, and Biological Evaluation of trans-Bisthioglycosylated Tetrakis(fluorophenyl)chlorin for Photodynamic Therapy” (J Med Chem, 2015).)
